Laboratory results taken from ChEMBL document CHEMBL2321866 (J Med Chem, 2013).
Active and inactive are the calls of the source. No cut-off for these calls is given here.

Legend:
Cannabinoid receptor 2 [1] = target: T1, Cannabinoid receptor 2 (Homo sapiens, UniProt P34972); experiment: Displacement of [3H]CP-55,940 from CB2 receptor (unknown origin) after 1 hr by scintillation counting analysis
Cannabinoid receptor 1 = Cannabinoid receptor 1 (Homo sapiens, UniProt P21554)
Homo sapiens = species: Homo sapiens; experiment: Selectivity index, ratio of Ki for CB1 receptor (unknown origin) to Ki for CB2 receptor (unknown origin)
RAW264.7 [2] = experiment: Cytotoxicity against mouse RAW264.7 cells assessed as cell viability at […] after 3 days by MTT assay; type: cell-based; conditions: raw264.7, 72 h
RAW264.7 [3] = experiment: Inhibition of RANKL-induced osteoclastogenesis in mouse RAW264.7 cells at 10 uM after 5 days by TRAP assay relative to control; type: functional; conditions: RAW264.7, 120 h
Method in brief: (§1)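 RAW 264.7 murine monocytic cells were seeded at 3 × 10^3 per well and cultured 24 h in αMEM with 10% FBS. Medium was then replaced with the same medium containing RANKL (15 ng/mL) plus test compound. […] Mean of three experiments, each in triplicate.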

RAW264.7 [4] = experiment: Inhibition of RANKL-induced osteoclastogenesis in mouse RAW264.7 cells after 5 days by TRAP assay; type: functional, cell-based
Method in brief: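 RAW 264.7 cells, 3×10^3 per well, grown 24 h in αMEM/10% FBS, then switched to medium with RANKL (15 ng/mL) plus compound (0.1–10 µM). After 5 days cells fixed and TRAP-stained; TRAP+ cells with more than three nuclei scored as osteoclasts. Mean of three experiments in triplicate.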

Cannabinoid receptor 2 [5] = target: T1, Cannabinoid receptor 2; experiment: Inverse agonist activity at human CB2 receptor expressed in CHO cells assessed as increase in forskolin-induced cAMP production after 45 mins in presence of phosphodiesterase inhibitor RO20-1724; type: functional, cell-based
RAW264.7 [6] = experiment: Cytotoxicity against mouse RAW264.7 cells assessed as cell viability at 5 uM after 3 days by MTT assay; type: cell-based; conditions: raw264.7, 72 h
Method in brief: (§2)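 Survival measured by MTT and expressed as percent of vehicle control. Mean ± S.E.M. of experiments run in triplicate.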

RAW264.7 [7] = experiment: Cytotoxicity against mouse RAW264.7 cells assessed as cell viability at 2.5 uM after 3 days by MTT assay relative to vehicle-treated control; type: cell-based; conditions: raw264.7, 72 h; method in brief: as §2
RAW264.7 [8] = experiment: Cytotoxicity against mouse RAW264.7 cells assessed as cell viability at 5 to 10 uM after 3 days by MTT assay; type: cell-based; conditions: raw264.7, 72 h; method in brief: as §2
RAW264.7 [9] = experiment: Inhibition of RANKL-induced osteoclastogenesis in mouse RAW264.7 cells at 1 uM after 5 days by TRAP assay relative to control; type: functional; method in brief: as §1
RAW264.7 [10] = experiment: Inhibition of RANKL-induced osteoclastogenesis in mouse RAW264.7 cells at 0.1 uM after 5 days by TRAP assay relative to control; type: functional; conditions: RAW264.7, 120 h; method in brief: as §1

Chain of Cannabinoid receptor 1 (P21554 whole entry): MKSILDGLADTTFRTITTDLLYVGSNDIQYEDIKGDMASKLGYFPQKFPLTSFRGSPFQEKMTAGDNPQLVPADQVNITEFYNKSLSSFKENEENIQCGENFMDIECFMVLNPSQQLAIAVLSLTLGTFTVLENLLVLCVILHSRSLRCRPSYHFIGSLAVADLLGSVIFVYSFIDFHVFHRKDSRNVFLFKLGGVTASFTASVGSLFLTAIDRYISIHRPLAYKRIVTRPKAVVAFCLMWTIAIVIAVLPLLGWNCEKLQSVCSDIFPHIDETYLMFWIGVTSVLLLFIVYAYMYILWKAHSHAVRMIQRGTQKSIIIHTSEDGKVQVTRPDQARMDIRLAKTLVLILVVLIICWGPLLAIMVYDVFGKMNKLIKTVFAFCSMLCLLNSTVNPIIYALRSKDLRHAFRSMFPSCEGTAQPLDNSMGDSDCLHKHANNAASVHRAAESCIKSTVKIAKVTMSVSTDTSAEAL
T1 sequence (P34972 whole entry): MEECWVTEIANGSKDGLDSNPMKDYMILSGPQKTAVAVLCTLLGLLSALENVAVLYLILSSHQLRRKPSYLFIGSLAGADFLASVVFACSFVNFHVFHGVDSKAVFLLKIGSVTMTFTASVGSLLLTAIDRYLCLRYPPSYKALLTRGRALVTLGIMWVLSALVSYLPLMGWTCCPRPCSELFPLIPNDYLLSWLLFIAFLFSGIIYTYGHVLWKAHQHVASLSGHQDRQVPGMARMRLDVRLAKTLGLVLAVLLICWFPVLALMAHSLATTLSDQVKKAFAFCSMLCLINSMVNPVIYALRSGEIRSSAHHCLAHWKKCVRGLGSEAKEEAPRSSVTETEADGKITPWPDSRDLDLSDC

| Structure (SMILES) | Ki (Cannabinoid receptor 2 [1]; read-out: Ki) [nM] | Ratio Ki (Homo sapiens) | also measured |
| --- | --- | --- | --- |
| CCN(CC)c1ccc(CN(C(=O)C2CCCCC2)c2ccc(Cl)cc2)cc1 | 164 | 121 | Ki (Cannabinoid receptor 1): > 20000 nM |
| CCCCCCCN(Cc1ccc(N(CC)CC)cc1)C(=O)Cc1ccccc1 | 1310 | – | – |
| CCCCCCCN(Cc1ccc(N(CC)CC)cc1)C(=O)c1ccc(N(C)C)cc1 | 1280 | – | – |
| CCCCCCCN(Cc1ccc(N(CC)CC)cc1)S(=O)(=O)c1cccc(C)c1 | 2300 | – | – |
| CCCCCCCN(Cc1ccc(N(CC)CC)cc1)S(=O)(=O)c1ccc(Cl)cc1 | 6740 | – | – |
| CCN(CC)c1ccc(CN(c2ccc(Cl)cc2)S(=O)(=O)c2cccc(C)c2)cc1 | 2.8 | – | – |
| CCN(CC)c1ccc(CN[C@]23C[C@H]4C[C@H](C[C@H](C4)C2)C3)cc1 | 20000 | – | – |
| CCN(CC)c1ccc(CN(c2ccc(C)cc2)S(=O)(=O)c2cccc(C)c2)cc1 | 5.8 | 37 | – |
| CCN(CC)c1ccc(CN(C(=O)Cc2ccccc2)[C@]23C[C@H]4C[C@H](C[C@H](C4)C2)C3)cc1 | 38 | > 333 | Ki (Cannabinoid receptor 1): > 20000 nM |
| CCN(CC)c1ccc(CN(C(=O)C2CCCCC2)[C@]23C[C@H]4C[C@H](C[C@H](C4)C2)C3)cc1 | 35 | > 571 | Ki (Cannabinoid receptor 1): > 20000 nM |
| CCN(CC)c1ccc(CN(C(=O)Cc2ccc(Cl)cc2)c2ccc(Cl)cc2)cc1 | 136 | 147 | – |
| CCN(CC)c1ccc(CN([C@]23C[C@H]4C[C@H](C[C@H](C4)C2)C3)S(=O)(=O)c2cccc(C)c2)cc1 | 19 | – | Activity (RAW264.7 [2]): Non-toxic; inhibition at 10 µM (RAW264.7 [3]): > 95%; Ki (Cannabinoid receptor 1): 8220 nM; inhibition (RAW264.7 [4]): Dose-dependent effect |
| CCCCCCCC(=O)N(Cc1ccc(N(CC)CC)cc1)[C@]12C[C@H]3C[C@H](C[C@H](C3)C1)C2 | 638 | – | – |
| CCCCCCCN(Cc1ccc(N(CC)CC)cc1)S(=O)(=O)c1ccc(OC)cc1 | 5190 | – | – |
| CCN(CC)c1ccc(CN(c2ccc(C)cc2)S(=O)(=O)c2ccc(Cl)cc2)cc1 | 3 | – | – |
| CCN(CC)c1ccc(CN(c2ccc(C)cc2)S(=O)(=O)c2ccccc2)cc1 | 3.4 | 151 | EC50 (Cannabinoid receptor 2 [5]): 609 nM |
| CCN(CC)c1ccc(CN(c2ccc(Cl)cc2)S(=O)(=O)c2ccc(Cl)cc2)cc1 | 36 | 183 | – |
| CCN(CC)c1ccc(CN(c2ccc(Cl)cc2)S(=O)(=O)c2ccc(C(C)C)cc2)cc1 | 222 | – | – |
| CCN(CC)c1ccc(CN(c2ccc(C)cc2)S(=O)(=O)c2ccc(C)cc2)cc1 | 5.4 | – | – |
| CCCCCCCN(Cc1ccc(N(CC)CC)cc1)S(=O)(=O)Cc1ccccc1 | 273 | – | – |
| CCN(CC)c1ccc(CN([C@]23C[C@H]4C[C@H](C[C@H](C4)C2)C3)S(=O)(=O)c2ccc(C(C)C)cc2)cc1 | 457 | – | – |
| CCN(CC)c1ccc(CN([C@]23C[C@H]4C[C@H](C[C@H](C4)C2)C3)S(=O)(=O)c2ccccc2)cc1 | 84 | 130 | Ki (Cannabinoid receptor 1): 11000 nM |
| CCN(CC)c1ccc(CN(C(=O)C2CCCCC2)c2ccc(C)cc2)cc1 | 222 | 0.9 | – |

| Structure (SMILES) | Ki (Cannabinoid receptor 2 [1]; read-out: Ki) [nM] | Ratio Ki (Homo sapiens) | also measured |
| --- | --- | --- | --- |
| CCN(CC)c1ccc(CN(C(=O)Cc2ccc(Cl)cc2)c2ccc(C)cc2)cc1 | 107 | 29 | – |
| CCN(CC)c1ccc(CN(c2ccc(Cl)cc2)S(=O)(=O)c2ccc(C)cc2)cc1 | 37 | 3.7 | – |
| CCCCCCCN(Cc1ccc(N(CC)CC)cc1)S(=O)(=O)c1ccc(C(C)C)cc1 | 13000 | – | – |
| CCN(CC)c1ccc(CN(C(=O)Cc2ccc(Cl)cc2)[C@]23C[C@H]4C[C@H](C[C@H](C4)C2)C3)cc1 | – | – | Ki (Cannabinoid receptor 1): > 20000 nM |
| CCCCCCCN(Cc1ccc(N(CC)CC)cc1)S(=O)(=O)c1ccc(F)cc1 | 1100 | – | – |
| CCCCCCCN(Cc1ccc(N(CC)CC)cc1)S(=O)(=O)c1ccc(OC(C)C)cc1 | > 20000 | – | – |
| CCN(CC)c1ccc(CN([C@]23C[C@H]4C[C@H](C[C@H](C4)C2)C3)S(=O)(=O)c2ccc(C)cc2)cc1 | – | – | Ki (Cannabinoid receptor 1): > 20000 nM |
| Cc1ccc(S(=O)(=O)N(CCc2ccc(Cl)cc2)S(=O)(=O)c2ccc(C)cc2)cc1 | 192 | 26 | – |
| CCN(CC)c1ccc(CN([C@]23C[C@H]4C[C@H](C[C@H](C4)C2)C3)S(=O)(=O)c2ccc(F)cc2)cc1 | 25 | – | EC50 (Cannabinoid receptor 2 [5]): 268 nM; Ki (Cannabinoid receptor 1): 4270 nM |
| CCN(CC)c1ccc(CN(c2ccc(C)cc2)S(=O)(=O)c2ccc(C(C)C)cc2)cc1 | 4.3 | 782 | – |
| CCN(CC)c1ccc(CN(c2ccc(C)cc2)S(=O)(=O)c2ccc(F)cc2)cc1 | 5.6 | 153 | – |
| CCN(CC)c1ccc(CN([C@]23C[C@H]4C[C@H](C[C@H](C4)C2)C3)S(=O)(=O)c2ccc(Cl)cc2)cc1 | 173 | 11 | Ki (Cannabinoid receptor 1): 2030 nM |
| CCCCCCCN(Cc1ccc(N(CC)CC)cc1)C(=O)Cc1ccc(Cl)cc1 | 696 | – | – |
| CCN(CC)c1ccc(CN(c2ccc(Cl)cc2)S(=O)(=O)c2ccc(OC)cc2)cc1 | 14 | > 1430 | Activity (RAW264.7 [6]): Toxic; Activity (RAW264.7 [7]): Non-toxic; Activity (RAW264.7 [2]): Non-toxic; inhibition at 10 µM (RAW264.7 [3]): > 95%; EC50 (Cannabinoid receptor 2 [5]): 16.4 nM; Ki (Cannabinoid receptor 1): > 20000 nM; Activity (RAW264.7 [8]): Toxic; inhibition (RAW264.7 [9]): Active; inhibition (RAW264.7 [4]): Dose-dependent effect |
| CCN(CC)c1ccc(CN(C(=O)Cc2ccccc2)c2ccc(C)cc2)cc1 | 72 | > 277 | Ki (Cannabinoid receptor 1): > 20000 nM |
| CCN(CC)c1ccc(CN(c2ccc(C)cc2)S(=O)(=O)c2ccc(OC)cc2)cc1 | 0.5 | 2590 | Activity (RAW264.7 [6]): Toxic; Activity (RAW264.7 [7]): Non-toxic; inhibition at 10 µM (RAW264.7 [3]): 100%; EC50 (Cannabinoid receptor 2 [5]): 42.7 nM; Activity (RAW264.7 [8]): Toxic; inhibition at 1 µM (RAW264.7 [9]; RAW264.7, 120 h): 97%; inhibition at 0.1 µM (RAW264.7 [10]): 46%; inhibition (RAW264.7 [4]): Dose-dependent effect |
| CCN(CC)c1ccc(CN(c2ccc(Cl)cc2)S(=O)(=O)c2ccc(F)cc2)cc1 | 73 | 15 | – |
| CCN(CC)c1ccc(CN([C@]23C[C@H]4C[C@H](C[C@H](C4)C2)C3)S(=O)(=O)c2ccc(OC)cc2)cc1 | 137 | – | – |
| CCN(CC)c1ccc(CNc2ccc(Cl)cc2)cc1 | 6740 | – | – |
| CCCCCCCN(Cc1ccc(N(CC)CC)cc1)S(=O)(=O)CCCC | – | – | Ki (Cannabinoid receptor 2 [1]; read-out: pKi (converted)): 697 nM |
| CCCCCCCN(Cc1ccc(N(CC)CC)cc1)C(=O)C1CCCCC1 | 212 | – | – |
| CCCCCCCC(=O)N(CCCCCCC)Cc1ccc(N(CC)CC)cc1 | > 20000 | – | – |
